This note sets out measurements from ChEMBL document CHEMBL5329219, “α-Aminophosphonate inhibitors of metallo-β-lactamases NDM-1 and VIM-2” (RSC Med Chem, 2023).

Data set [1] concerns the target Metallo-beta-lactamase type 2 (Bacteria) (UniProt C7C422). In words: (§1) Inhibition of bacterial metallo-beta-lactamase NDM-1 preincubated for 5 mins followed by imipenem addition by spectrophotometer analysis. A digest of the protocol:
(§2)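 Purified NDM-1 (10 nM) in 50 mM HEPES pH 7.2 with 100 μM ZnCl2, 2.5% DMSO and 400 μg ml−1 BSA, preincubated with inhibitor (twelve concentrations, 0–800 μM) at 25 °C for 5 min. Reaction started with 100 μM imipenem and absorbance read at 300 nm. Triplicates; IC50 from initial velocities by log[inhibitor] vs. response fit.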

The test system of the next data set is Bacteria. In words: Inhibition of bacterial metallo-beta-lactamase VIM-2 preincubated for 5 mins followed by nitrocefin addition by spectrophotometer analysis. A digest of the protocol: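 Purified VIM-2 (0.1 nM) in 50 mM HEPES pH 7.2 with 100 μM ZnCl2, 2.5% DMSO and 400 μg ml−1 BSA, preincubated with inhibitor (twelve concentrations, 0–800 μM) at 25 °C for 5 min. Reaction started with 100 μM nitrocefin and absorbance read at 482 nm. Triplicates; IC50 from initial velocities by log[inhibitor] vs. response fit.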

The next data set has as its system HepG2. In words: Cytotoxicity against human HepG2 cells incubated for 24 hrs by resorufin based fluorescence assay. In kind it is toxicity, cell-based. Particulars: hepg2, 24 h. A digest of the protocol: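 HepG2 cells grown in DMEM with 10% FBS and 1% penicillin–streptomycin at 37 °C, 5% CO2, seeded for exponential growth. Two-fold serial dilutions of compound added at 0.3% v/v final DMSO for 24 h. PrestoBlue viability read as resorufin fluorescence (544/590 nm). Controls were untreated, DMSO-only and 1% SDS. EC50 from three independent experiments.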

Data set [2] has as its target Metallo-beta-lactamase type 2 (Bacteria, UniProt C7C422). Described as §1. A digest of the protocol: as §2

The source made the active and inactive calls. The rule behind the calls is not given here.

Chain of Metallo-beta-lactamase type 2 (Bacteria) (C7C422 whole entry): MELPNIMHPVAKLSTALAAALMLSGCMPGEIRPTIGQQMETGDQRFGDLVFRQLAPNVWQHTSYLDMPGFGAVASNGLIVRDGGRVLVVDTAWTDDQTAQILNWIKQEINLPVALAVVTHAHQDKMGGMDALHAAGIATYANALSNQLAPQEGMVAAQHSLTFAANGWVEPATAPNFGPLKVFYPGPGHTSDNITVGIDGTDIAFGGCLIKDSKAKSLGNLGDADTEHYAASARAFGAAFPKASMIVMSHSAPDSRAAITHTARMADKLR
Chain of Metallo-beta-lactamase type 2 (C7C422 whole entry): as above

Turning to `O=C(NC(C1CCCCN1)P(=O)(O)O)c1csc2ccccc12` (stereo in doubt; form 2), the inhibition entry in data set [1] was “inactive”.
For the compound `Cl.O=C(Cc1csc2ccccc12)NC(C1CCCCN1)P(=O)(O)O` (stereo not drawn), the inhibition result in the data set on Bacteria is “inactive”. Further, in the data set with HepG2, the Activity result is reported as “Non-Toxic”.
Regarding `Cl.O=C(NC(C1CCCCN1)P(=O)(O)O)c1ccsc1` (stereo not drawn), in the data set with HepG2, the Activity entry is listed as “Non-Toxic”.
With `O=C(NC(C1CCCCN1)P(=O)(O)O)c1scc2c1CCCC2` (stereo in doubt; form 2), the inhibition entry in data set [1] is “inactive”.
With `Cl.O=C(Cc1cccs1)NC(C1CCCCN1)P(=O)(O)O` (stereo not drawn), the inhibition entry in the data set on Bacteria was “inactive”. In the data set with HepG2, the Activity entry is recorded as “Non-Toxic”.
For the compound `O=C(NC(C1CCCCN1)P(=O)(O)O)c1scc2c1CCCC2` (stereo in doubt; form 1), the inhibition result in data set [1] is “inactive”.
Turning to `Cc1[nH]c(=S)sc1CC(=O)NC(C1CCCCN1)P(=O)(O)O.Cl` (stereo in doubt; form 1), the Activity entry with HepG2 was “Non-Toxic”.
On to `Cc1[nH]c(=S)sc1CC(=O)NC(C1CCCCN1)P(=O)(O)O` (stereo in doubt; form 1), for which the inhibition result in data set [1] is “inactive”.
A word on the IC50: it is the point on the concentration scale where inhibition reaches its midpoint. For `Cl.O=C(NC(C1CCCCN1)P(=O)(O)O)c1csc2c1CCCC2` (stereo not drawn), the inhibition entry in data set [1] is “inactive”. In data set [2], this compound had an IC50 of 76 µM. The Activity result in the data set with HepG2 is recorded as “Non-Toxic”.
With `Cl.O=C(NC(C1CCCCN1)P(=O)(O)O)c1csc2ccccc12` (stereo in doubt; form 1), the Activity entry in the data set with HepG2 is reported as “Non-Toxic”.
As for `O=C(NC(C1CCCCN1)P(=O)(O)O)c1cc2c(s1)CCCC2` (stereo in doubt; form 1), in data set [1], the inhibition entry was “inactive”.
As to `Cl.O=C(NC(C1CCCCN1)P(=O)(O)O)c1cc2c(s1)CCCC2` (stereo in doubt; form 1), the Activity result in the data set on HepG2 was “Non-Toxic”.
The same measure, in the same setting: in the case of `Cl.O=C(NC(C1CCCCN1)P(=O)(O)O)c1cccs1` (stereo not drawn) it was “Non-Toxic”.
Still for that read-out and setting: the value for `Cl.O=C(NC(C1CCCCN1)P(=O)(O)O)c1cc2ccccc2s1` (stereo not drawn) was “Non-Toxic”.
For the compound `Cl.O=C(NC(C1CCCCN1)P(=O)(O)O)c1scc2c1CCCC2` (stereo in doubt; form 1), the Activity entry in the data set on HepG2 was “Non-Toxic”.
With `Cc1[nH]c(=S)sc1CC(=O)NC(C1CCCCN1)P(=O)(O)O` (stereo in doubt; form 2), the inhibition result (in data set [1]; in the data set on Bacteria) was “inactive” in each case.
As for `O=C(NC(C1CCCCN1)P(=O)(O)O)c1csc2ccccc12` (stereo in doubt; form 1), the inhibition result in data set [1] is “inactive”.
With `Cl.O=C(Cc1ccsc1)NC(C1CCCCN1)P(=O)(O)O` (stereo not drawn), the inhibition entry with Bacteria is “inactive”. Besides, the Activity entry with HepG2 was “Non-Toxic”.
With `Cl.O=C(Cc1cc2ccccc2s1)NC(C1CCCCN1)P(=O)(O)O` (stereo not drawn), the inhibition result in data set [1] is “inactive”. Moreover, in data set [2], inhibition was half-maximal at 22.4 µM (IC50). For the same compound, the Activity result in the data set with HepG2 was “Non-Toxic”.
As for `O=C(NC(C1CCCCN1)P(=O)(O)O)c1cc2c(s1)CCCC2` (stereo in doubt; form 2), the inhibition result in data set [1] is “inactive”.
